Calls of active or inactive are those of the source. No cut-off for these calls is given here.
Key:
[1] = tested on: A549; test: Cytotoxicity against human A549 cells after 96 hrs by sulforhodamine B assay; assay type: functional, cell-based; conditions: A549, 96 h
In short: (§1)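 Human tumour cell lines in 96-well plates, exposed to test compounds for 96 h, then read by colorimetric sulforhodamine B staining. Viable cells are expressed as % of untreated controls. IC50 is taken from dose–response curves, top concentration 30 µM, as the mean of at least three independent experiments (variation generally 10%). Compounds are given as DMSO solutions or as an aqueous liposomal formulation.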

[2] = tested on: A-431; test: Cytotoxicity against human A431 cells after 96 hrs by sulforhodamine B assay; assay type: functional, cell-based; conditions: A-431, 96 h; in short: as §1
[3] = tested on: DLD-1; test: Cytotoxicity against human DLD1 cells after 96 hrs by sulforhodamine B assay; assay type: functional, cell-based; conditions: DLD-1, 96 h; in short: as §1
[4] = Cytotoxicity against human 518A2 cells after 96 hrs by sulforhodamine B assay; assay type: functional, cell-based; conditions: 518A2, 96 h; in short: as §1
[5] = tested on: HCT-116; test: Cytotoxicity against human HCT116 cells after 96 hrs by sulforhodamine B assay; assay type: functional, cell-based; conditions: HCT-116, 96 h; in short: as §1
[6] = tested on: 8505C; test: Cytotoxicity against human 8505C cells after 96 hrs by sulforhodamine B assay; assay type: functional, cell-based; in short: as §1
[7] = Cytotoxicity against human liposarcoma cells after 96 hrs by sulforhodamine B assay; assay type: functional, cell-based; in short: as §1
[8] = tested on: A2780 (Homo sapiens); test: Induction of apoptosis in human A2780 cells assessed as floating cells at IC90 concentration after 24 hrs by Trypan blue exclusion test
[9] = tested on: SW-1736; test: Cytotoxicity against human SW1736 cells after 96 hrs by sulforhodamine B assay; assay type: functional, cell-based; conditions: SW-1736, 96 h; in short: as §1
[10] = tested on: SW480; test: Cytotoxicity against human SW480 cells after 96 hrs by sulforhodamine B assay; assay type: functional, cell-based; conditions: SW480, 96 h; in short: as §1
[11] = tested on: SW480 (Homo sapiens); test: Induction of apoptosis in human SW480 cells assessed as DNA ladder formation at IC90 concentration after 24 hrs by DNA gel electrophoresis analysis
[12] = tested on: A2780; test: Induction of apoptosis in human A2780 cells assessed as floating cells at IC90 concentration after 24 hrs by Trypan blue exclusion test; assay type: functional, cell-based
In short: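 A2780 ovarian cancer cells treated for 24 h. Floating cells are collected and scored by trypan-blue exclusion: apoptotic cells exclude the dye, necrotic cells stain blue.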

[13] = tested on: HCT-8; test: Cytotoxicity against human HCT8 cells after 96 hrs by sulforhodamine B assay; assay type: functional, cell-based; conditions: HCT-8, 96 h; in short: as §1
[14] = tested on: FaDu; test: Cytotoxicity against human FADU cells after 96 hrs by sulforhodamine B assay; assay type: functional, cell-based; in short: as §1
[15] = tested on: A2780; test: Cytotoxicity against human A2780 cells after 96 hrs by sulforhodamine B assay; assay type: functional, cell-based; conditions: A2780, 96 h; in short: as §1
[16] = tested on: SW480; test: Induction of apoptosis in human SW480 cells assessed as DNA ladder formation at IC90 concentration after 24 hrs by DNA gel electrophoresis analysis; assay type: functional, cell-based
In short: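 SW480 colon cancer cells treated for 24 h. Floating cells are collected, and DNA is analysed by gel electrophoresis for endonuclease-generated fragment laddering.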

[17] = tested on: HT-29; test: Cytotoxicity against human HT-29 cells after 96 hrs by sulforhodamine B assay; assay type: functional, cell-based; conditions: HT-29, 96 h; in short: as §1
[18] = tested on: MCF7; test: Cytotoxicity against human MCF7 cells after 96 hrs by sulforhodamine B assay; assay type: functional, cell-based; conditions: MCF7, 96 h; in short: as §1
[19] = Cytotoxicity against human A253 cells after 96 hrs by sulforhodamine B assay; assay type: functional, cell-based; conditions: A253, 96 h; in short: as §1
[20] = tested on: DLD-1; test: Cytotoxicity against human DLD1 cells at 30 uM after 96 hrs by sulforhodamine B assay; assay type: functional, cell-based
In short: (§2)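 Growth inhibition at the highest tested concentration, 30 µM, after 96 h exposure in 96-well plates. Read by SRB staining as % viable cells relative to untreated controls, from at least three independent experiments.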

[21] = tested on: 518A2; test: Cytotoxicity against human 518A2 cells at 30 uM after 96 hrs by sulforhodamine B assay; assay type: functional, cell-based; in short: as §2
[22] = tested on: HT-29; test: Cytotoxicity against human HT-29 cells at 30 uM after 96 hrs by sulforhodamine B assay; assay type: functional, cell-based; in short: as §2

SMILES	IC50 [1] [µM]	IC50 [2] [µM]	IC50 [3] [µM]	IC50 [4] [µM]	IC50 [5] [µM]	IC50 [6] [µM]	IC50 [7] [µM]	IC50 [9] [µM]	IC50 [10] [µM]	IC50 [13] [µM]	IC50 [14] [µM]	IC50 [15] [µM]	IC50 [17] [µM]	IC50 [18] [µM]	IC50 [19] [µM]	further results
C=C(C)[C@@H]1CC[C@]2([C@@H]3OC(=O)C=C3N(C)C)CC[C@]3(C)[C@H](CC[C@@H]4[C@@]5(C)CC[C@H](OC(C)=O)C(C)(C)[C@@H]5CC[C@]43C)[C@@H]12	6.1	3.3	3.6	4.8	3.2	3.1	5.3	2.9	2.2	1.7	3.8	2.6	5.7	6.9	4.9	Activity [8]: Active; Activity [11]: Active; Activity [12]: Active; Activity [16]: Active
C=C(C)[C@@H]1CC[C@]2([C@@H]3OC(=O)C=C3NC3CC3)CC[C@]3(C)[C@H](CC[C@@H]4[C@@]5(C)CC[C@H](OC(C)=O)C(C)(C)[C@@H]5CC[C@]43C)[C@@H]12	6.6	2.9	4.7	6.2	3.2	6	5.8	3.9	8	1.9	6	2.5	5.1	4	4.2	–
C=C(C)[C@@H]1CC[C@]2([C@H](O)C3=C(C(=O)OC)C(C(=O)OCC)N=N3)CC[C@]3(C)[C@H](CC[C@@H]4[C@@]5(C)CC[C@H](OC(C)=O)C(C)(C)[C@@H]5CC[C@]43C)[C@@H]12 (stereo partly specified)	14.8	7.6	–	21.5	9.8	8.9	19.9	16.4	7.7	10	9.9	9.1	12	8	12.5	inhibition [20]: inactive
C=C(C)[C@@H]1CC[C@]2([C@@H]3OC(=O)C=C3N3CCCC3)CC[C@]3(C)[C@H](CC[C@@H]4[C@@]5(C)CC[C@H](OC(C)=O)C(C)(C)[C@@H]5CC[C@]43C)[C@@H]12	7.8	2.1	5.4	4.7	2.1	5.3	6	4.1	5.7	0.5	6.3	2.2	3.9	3.7	4.6	–
C=C(C)[C@@H]1CC[C@]2([C@H](O)c3cnn(C)c3C(=O)OC)CC[C@]3(C)[C@H](CC[C@@H]4[C@@]5(C)CC[C@H](OC(C)=O)C(C)(C)[C@@H]5CC[C@]43C)[C@@H]12	24.5	12.4	–	–	20.4	10.8	14.1	22.8	7	13.4	17.6	12.7	–	12.3	16	inhibition [21]: inactive; inhibition [22]: inactive; inhibition [20]: inactive
C=C(C)[C@@H]1CC[C@]2(C(=O)O)CC[C@]3(C)[C@H](CC[C@@H]4[C@@]5(C)CC[C@H](O)C(C)(C)[C@@H]5CC[C@]43C)[C@@H]12 [BETULINIC ACID]	–	–	–	–	–	–	9.7	–	–	–	–	11	–	–	–	–
C=C(C)[C@@H]1CC[C@]2([C@H](O)c3nn[nH]c3C(=O)OC)CC[C@]3(C)[C@H](CC[C@@H]4[C@@]5(C)CC[C@H](OC(C)=O)C(C)(C)[C@@H]5CC[C@]43C)[C@@H]12	17.3	16.6	15.5	14.8	15.6	15.4	18.2	11.8	14.7	13.9	15.1	13.4	18.2	14.8	10.3	–

From ChEMBL document CHEMBL1250553, “Synthesis, cytotoxicity and liposome preparation of 28-acetylenic betulin derivatives” (Bioorg Med Chem, 2010)
